Laboratory results taken from ChEMBL document CHEMBL1629657, “In vitro antimicrobial activity of a new cephalosporin, ceftaroline, and determination of quality control ranges for MIC testing” (2009).
Converted amounts (≈) assume the structure as drawn.

How the values were obtained:
Type in all cases: functional
Providencia stuartii = test: Antimicrobial activity against Proteus stuartii by broth microdilution method
Summary of the method: (§1)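 Clinical isolates were tested by CLSI broth microdilution in unsupplemented cation-adjusted Mueller-Hinton broth. The read-out was the MIC, reported as MIC90 (μg/ml) per species or phenotypic group. Ceftriaxone, levofloxacin and imipenem were run in parallel as comparators.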

Proteus vulgaris = test: Antimicrobial activity against Proteus vulgaris by broth microdilution method; summary of the method: as §1
Serratia marcescens = test: Antimicrobial activity against Serratia marcescens by broth microdilution method; summary of the method: as §1
Shigella sp. = test: Antimicrobial activity against Shigella spp. by broth microdilution method; summary of the method: as §1
Salmonella sp. = test: Antimicrobial activity against Salmonella spp. by broth microdilution method; summary of the method: as §1
Burkholderia cepacia = test: Antimicrobial activity against Burkholderia cepacia by broth microdilution method; summary of the method: as §1
Pseudomonas aeruginosa [1] = test: Antimicrobial activity against Pseudomonas aeruginosa by broth microdilution method; summary of the method: as §1
Pseudomonas aeruginosa [2] = test: Antimicrobial activity against multidrug resistant Pseudomonas aeruginosa by broth microdilution method
Summary of the method: (§2)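 Isolates of the stated resistance phenotype were tested by CLSI broth microdilution in unsupplemented cation-adjusted Mueller-Hinton broth. Ceftaroline was compared with ceftriaxone, levofloxacin and imipenem. Activity was expressed as MICs (MIC90 in μg/ml).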

[3] = tested on: Stenotrophomonas maltophilia; test: Antimicrobial activity against Stenotrophomonas maltophilia by broth microdilution method; summary of the method: as §1
Moraxella catarrhalis = test: Antimicrobial activity against Moraxella catarrhalis by broth microdilution method; summary of the method: as §1
Haemophilus influenzae [4] = test: Antimicrobial activity against beta-lactamase-negative Haemophilus influenzae by broth microdilution method
Summary of the method: (§3)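 CLSI broth microdilution in Haemophilus test medium (cation-adjusted Mueller-Hinton base) against clinical H. influenzae isolates of the stated phenotype. Ceftaroline was compared with ceftriaxone, levofloxacin and imipenem. Activity was expressed as MICs (MIC90 in μg/ml).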

Haemophilus influenzae [5] = test: Antimicrobial activity against beta-lactamase-positive Haemophilus influenzae by broth microdilution method
Summary of the method: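 H. influenzae isolates were tested by CLSI broth microdilution using Haemophilus test medium. The MIC was read and MIC90 (μg/ml) reported for the group. Ceftriaxone, levofloxacin and imipenem served as comparators.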

Haemophilus influenzae [6] = test: Antimicrobial activity against beta-lactamase-negative ampicillin resistant Haemophilus influenzae by broth microdilution method; summary of the method: as §3
Staphylococcus aureus [7] = test: Antimicrobial activity against methicillin-resistant Staphylococcus aureus by broth microdilution method; summary of the method: as §2
Staphylococcus aureus [8] = test: Antimicrobial activity against methicillin-susceptible Staphylococcus aureus by broth microdilution method; summary of the method: as §1
Staphylococcus aureus [9] = test: Antimicrobial activity against vancomycin-intermediate Staphylococcus aureus by broth microdilution method; summary of the method: as §1
Staphylococcus aureus [10] = test: Antimicrobial activity against vancomycin-resistant Staphylococcus aureus by broth microdilution method; summary of the method: as §2
Staphylococcus [11] = test: Antimicrobial activity against methicillin-resistant coagulase-negative Staphylococcus by broth microdilution method; summary of the method: as §2
Staphylococcus [12] = test: Antimicrobial activity against methicillin-susceptible coagulase-negative Staphylococcus by broth microdilution method; summary of the method: as §1
Enterococcus faecalis [13] = test: Antimicrobial activity against Enterococcus faecalis by broth microdilution method; summary of the method: as §1
Enterococcus faecalis [14] = test: Antimicrobial activity against vancomycin-susceptible Enterococcus faecalis by broth microdilution method; summary of the method: as §1
Enterococcus faecium [15] = test: Antimicrobial activity against Enterococcus faecium by broth microdilution method; summary of the method: as §1
Enterococcus faecium [16] = test: Antimicrobial activity against vancomycin-susceptible Enterococcus faecium by broth microdilution method; summary of the method: as §1
Corynebacterium jeikeium = test: Antimicrobial activity against Corynebacterium jeikeium by broth microdilution method; summary of the method: as §1
Listeria monocytogenes = test: Antimicrobial activity against Listeria monocytogenes by broth microdilution method; summary of the method: as §1
Streptococcus agalactiae = test: Antimicrobial activity against Streptococcus agalactiae by broth microdilution method
Summary of the method: (§4)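 Streptococcal isolates were tested by CLSI broth microdilution in cation-adjusted Mueller-Hinton broth supplemented with 3% lysed horse blood. The read-out was the MIC, with MIC90 (μg/ml) reported per group. Ceftriaxone, levofloxacin and imipenem served as comparators.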

Streptococcus pneumoniae [17] = test: Antimicrobial activity against levofloxacin-resistant Streptococcus pneumoniae by broth microdilution method
Summary of the method: (§5)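 CLSI broth microdilution in cation-adjusted Mueller-Hinton broth with 3% lysed horse blood, against streptococcal clinical isolates of the stated phenotype. Ceftaroline was compared with ceftriaxone, levofloxacin and imipenem. Activity was expressed as MICs (MIC90 in μg/ml).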

Streptococcus pneumoniae [18] = test: Antimicrobial activity against penicillin-resistant Streptococcus pneumoniae by broth microdilution method; summary of the method: as §5
Streptococcus pneumoniae [19] = test: Antimicrobial activity against penicillin-intermediate Streptococcus pneumoniae by broth microdilution method; summary of the method: as §5
Streptococcus pneumoniae [20] = test: Antimicrobial activity against penicillin-susceptible Streptococcus pneumoniae by broth microdilution method; summary of the method: as §4
Streptococcus pyogenes [21] = test: Antimicrobial activity against macrolide-resistant Streptococcus pyogenes by broth microdilution method; summary of the method: as §5
Streptococcus pyogenes [22] = test: Antimicrobial activity against macrolide-susceptible Streptococcus pyogenes by broth microdilution method; summary of the method: as §5
Streptococcus viridans = test: Antimicrobial activity against Streptococcus viridans group clinical isolate by broth microdilution method; summary of the method: as §4
Klebsiella aerogenes = test: Antimicrobial activity against ESBL-negative Enterobacter aerogenes by broth microdilution method; summary of the method: as §1
Enterobacter cloacae = test: Antimicrobial activity against ESBL-negative Enterobacter cloacae by broth microdilution method; summary of the method: as §1
Escherichia coli = test: Antimicrobial activity against ESBL-positive Escherichia coli by broth microdilution method; summary of the method: as §1
Klebsiella pneumoniae [23] = test: Antimicrobial activity against ESBL-negative Klebsiella pneumoniae by broth microdilution method; summary of the method: as §1
Klebsiella pneumoniae [24] = test: Antimicrobial activity against ESBL-positive Klebsiella pneumoniae by broth microdilution method; summary of the method: as §1
Morganella morganii = test: Antimicrobial activity against Morganella morganii by broth microdilution method; summary of the method: as §1
Proteus mirabilis = test: Antimicrobial activity against Proteus mirabilis by broth microdilution method; summary of the method: as §1
Providencia rettgeri = test: Antimicrobial activity against Proteus rettgeri by broth microdilution method; summary of the method: as §1

`C[C@@H](O)[C@H]1C(=O)N2C(C(=O)O)=C(SCCNC=N)C[C@H]12` [IMIPENEM ANHYDROUS] gave an MIC50 (Providencia stuartii) of 2 µg/mL (≈ 6.68 µM), an MIC90 (Providencia stuartii) of 4 µg/mL (≈ 13.4 µM) and an MIC50 (Proteus vulgaris) of 2 µg/mL (≈ 6.68 µM). It also gave an MIC90 (Proteus vulgaris) of 4 µg/mL (≈ 13.4 µM), an MIC50 (Serratia marcescens) of 0.5 µg/mL (≈ 1.67 µM) and an MIC90 (Serratia marcescens) of 1 µg/mL (≈ 3.34 µM). The MIC (Shigella sp.) was 0.12 µg/mL (≈ 0.401 µM), the MIC50 (Shigella sp.) was 0.12 µg/mL (≈ 0.401 µM) and the MIC90 (Shigella sp.) was 0.25 µg/mL (≈ 0.835 µM). The MIC50 (Salmonella sp.) was 0.25 µg/mL (≈ 0.835 µM), the MIC90 (Salmonella sp.) was 0.25 µg/mL (≈ 0.835 µM) and the MIC50 (Burkholderia cepacia) was 8 µg/mL (≈ 26.7 µM). The MIC90 (Burkholderia cepacia) was 32 µg/mL (≈ 107 µM), the MIC (Pseudomonas aeruginosa [1]) was 1 µg/mL (≈ 3.34 µM) and the MIC50 (Pseudomonas aeruginosa [1]) was 1 µg/mL (≈ 3.34 µM). The MIC90 (Pseudomonas aeruginosa [1]) was 16 µg/mL (≈ 53.4 µM), the MIC50 (Pseudomonas aeruginosa [2]) was 8 µg/mL (≈ 26.7 µM) and the MIC90 (Pseudomonas aeruginosa [2]) was 16 µg/mL (≈ 53.4 µM). The MIC50 [3] was > 32 µg/mL, the MIC90 [3] was > 32 µg/mL and the MIC50 (Moraxella catarrhalis) was 0.06 µg/mL (≈ 0.2 µM). It also gave an MIC90 (Moraxella catarrhalis) of 0.06 µg/mL (≈ 0.2 µM), an MIC50 (Haemophilus influenzae [4]) of 0.5 µg/mL (≈ 1.67 µM) and an MIC90 (Haemophilus influenzae [4]) of 0.5 µg/mL (≈ 1.67 µM). It also gave an MIC50 (Haemophilus influenzae [5]) of 0.25 µg/mL (≈ 0.835 µM), an MIC90 (Haemophilus influenzae [5]) of 0.5 µg/mL (≈ 1.67 µM) and an MIC50 (Haemophilus influenzae [6]) of 0.5 µg/mL (≈ 1.67 µM). For the same compound, the MIC90 (Haemophilus influenzae [6]) was 1 µg/mL (≈ 3.34 µM), the MIC50 (Staphylococcus aureus [7]) was 0.25 µg/mL (≈ 0.835 µM) and the MIC90 (Staphylococcus aureus [7]) was 32 µg/mL (≈ 107 µM). The MIC (Staphylococcus aureus [8]) was 0.015 µg/mL (≈ 0.0501 µM), the MIC50 (Staphylococcus aureus [8]) was 0.015 µg/mL (≈ 0.0501 µM) and the MIC90 (Staphylococcus aureus [8]) was 0.03 µg/mL (≈ 0.1 µM). For the same compound, the MIC50 (Staphylococcus aureus [9]) was 0.25 µg/mL (≈ 0.835 µM), the MIC90 (Staphylococcus aureus [9]) was > 32 µg/mL and the MIC (Staphylococcus aureus [10]) was 1 µg/mL (≈ 3.34 µM). The MIC50 (Staphylococcus [11]) was 0.25 µg/mL (≈ 0.835 µM), the MIC90 (Staphylococcus [11]) was 32 µg/mL (≈ 107 µM) and the MIC (Staphylococcus [12]) was 0.015 µg/mL (≈ 0.0501 µM). The MIC50 (Staphylococcus [12]) was 0.015 µg/mL (≈ 0.0501 µM), the MIC90 (Staphylococcus [12]) was 0.03 µg/mL (≈ 0.1 µM) and the MIC50 (Enterococcus faecalis [13]) was 1 µg/mL (≈ 3.34 µM). The MIC90 (Enterococcus faecalis [13]) was 2 µg/mL (≈ 6.68 µM), the MIC50 (Enterococcus faecalis [14]) was 1 µg/mL (≈ 3.34 µM) and the MIC90 (Enterococcus faecalis [14]) was 2 µg/mL (≈ 6.68 µM). The MIC50 (Enterococcus faecium [15]) was > 32 µg/mL, the MIC90 (Enterococcus faecium [15]) was > 32 µg/mL and the MIC50 (Enterococcus faecium [16]) was 4 µg/mL (≈ 13.4 µM). For the same compound, the MIC90 (Enterococcus faecium [16]) was > 32 µg/mL, the MIC50 (Corynebacterium jeikeium) was > 32 µg/mL and the MIC90 (Corynebacterium jeikeium) was > 32 µg/mL. The MIC50 (Listeria monocytogenes) was 0.06 µg/mL (≈ 0.2 µM), the MIC90 (Listeria monocytogenes) was 0.06 µg/mL (≈ 0.2 µM) and the MIC (Streptococcus agalactiae) was 0.015 µg/mL (≈ 0.0501 µM). For the same compound, the MIC50 (Streptococcus agalactiae) was 0.015 µg/mL (≈ 0.0501 µM), the MIC90 (Streptococcus agalactiae) was 0.015 µg/mL (≈ 0.0501 µM) and the MIC50 (Streptococcus pneumoniae [17]) was 0.03 µg/mL (≈ 0.1 µM). For the same compound, the MIC90 (Streptococcus pneumoniae [17]) was 0.25 µg/mL (≈ 0.835 µM), the MIC50 (Streptococcus pneumoniae [18]) was 0.5 µg/mL (≈ 1.67 µM) and the MIC90 (Streptococcus pneumoniae [18]) was 1 µg/mL (≈ 3.34 µM). It also gave an MIC50 (Streptococcus pneumoniae [19]) of 0.03 µg/mL (≈ 0.1 µM), an MIC90 (Streptococcus pneumoniae [19]) of 0.06 µg/mL (≈ 0.2 µM) and an MIC (Streptococcus pneumoniae [20]) of 0.015 µg/mL (≈ 0.0501 µM). The MIC50 (Streptococcus pneumoniae [20]) was 0.015 µg/mL (≈ 0.0501 µM), the MIC90 (Streptococcus pneumoniae [20]) was 0.015 µg/mL (≈ 0.0501 µM) and the MIC (Streptococcus pyogenes [21]) was 0.015 µg/mL (≈ 0.0501 µM). For the same compound, the MIC50 (Streptococcus pyogenes [21]) was 0.015 µg/mL (≈ 0.0501 µM), the MIC90 (Streptococcus pyogenes [21]) was 0.015 µg/mL (≈ 0.0501 µM) and the MIC (Streptococcus pyogenes [22]) was 0.015 µg/mL (≈ 0.0501 µM). It also gave an MIC50 (Streptococcus pyogenes [22]) of 0.015 µg/mL (≈ 0.0501 µM), an MIC90 (Streptococcus pyogenes [22]) of 0.015 µg/mL (≈ 0.0501 µM) and an MIC (Streptococcus viridans) of 0.015 µg/mL (≈ 0.0501 µM). The MIC50 (Streptococcus viridans) was 0.015 µg/mL (≈ 0.0501 µM), the MIC90 (Streptococcus viridans) was 0.12 µg/mL (≈ 0.401 µM) and the MIC50 (Klebsiella aerogenes) was 1 µg/mL (≈ 3.34 µM). It also gave an MIC90 (Klebsiella aerogenes) of 1 µg/mL (≈ 3.34 µM), an MIC50 (Enterobacter cloacae) of 0.25 µg/mL (≈ 0.835 µM) and an MIC90 (Enterobacter cloacae) of 0.5 µg/mL (≈ 1.67 µM). It also gave an MIC50 (Escherichia coli) of 0.12 µg/mL (≈ 0.401 µM), an MIC90 (Escherichia coli) of 0.25 µg/mL (≈ 0.835 µM) and an MIC50 (Klebsiella pneumoniae [23]) of 0.25 µg/mL (≈ 0.835 µM). The MIC90 (Klebsiella pneumoniae [23]) was 0.5 µg/mL (≈ 1.67 µM), the MIC50 (Klebsiella pneumoniae [24]) was 0.12 µg/mL (≈ 0.401 µM) and the MIC90 (Klebsiella pneumoniae [24]) was 0.25 µg/mL (≈ 0.835 µM). The MIC50 (Morganella morganii) was 4 µg/mL (≈ 13.4 µM), the MIC90 (Morganella morganii) was 4 µg/mL (≈ 13.4 µM) and the MIC50 (Proteus mirabilis) was 2 µg/mL (≈ 6.68 µM). It also gave an MIC90 (Proteus mirabilis) of 4 µg/mL (≈ 13.4 µM), an MIC50 (Providencia rettgeri) of 2 µg/mL (≈ 6.68 µM) and an MIC90 (Providencia rettgeri) of 4 µg/mL (≈ 13.4 µM).
